Several values for one entry are separate records, joined by “and”; a condition that tells them apart may be missing. Identical values can stand only once.
Columns and labels:
Type in all cases: toxicity, cell-based
[1] = tested on: Fibroblast; test: Multiplex assay against human fibroblast
Method in brief: (§1)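 Live cells were stained at seeding with Hoechst33342, BioTracker Green Microtubule Cytoskeleton Dye, MitoTracker Red and Annexin V Alexa Fluor 680, then imaged on a CQ1 microscope at 37°C and 5% CO2 after compound addition. CellPathfinder machine-learning gating split cells into Hoechst high-intensity objects or normal cells. Normal cells were split into healthy, pyknosed or fragmented nuclei, and pyknosed cells into mitotic or apoptotic. Tubulin, mitochondrial-mass and membrane-permeability phenotypes are per cents of healthy-nucleus cells.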

[2] = tested on: HEK-293T; test: Multiplex assay against HEK293T; settings: human; method in brief: as §1
[3] = tested on: U2OS; test: Multiplex assay against U2OS; settings: human; method in brief: as §1
[4] = 12 h, 1 µM, compound concentration 1 uM
[5] = 12 h, 10 µM, compound concentration 10 uM
[6] = 24 h, 1 µM, compound concentration 1 uM
[7] = 24 h, 10 µM, compound concentration 10 uM
[8] = 48 h, 1 µM, compound concentration 1 uM
[9] = 48 h, 10 µM, compound concentration 10 uM

CNc1nc(NCc2ncccn2)c2c(-c3ccc4ncccc4c3)c[nH]c2n1
Population Fragmented Nuclei (%) [1, 4]: 13.9% and 7.14%
Population Healthy Nuclei (%) [1, 4]: 54.01% and 75.6%
Population Hoechst High Intensity Objects (%) [1, 4]: 0%
Population Membrane Permeable-Phenotype (%) [1, 4]: 2.97% and 3.94%
Population Mitochondria Different-Phenotype (%) [1, 4]: 7.92% and 10.24%
Population Mitotic Cells (%) [1, 4]: 95% and 75.86%
Population Normal (%) [1, 4]: 100%
Population Pyknosed Nuclei (%) [1, 4]: 32.09% and 17.26%
Population Tubulin-Different-Phenotype (%) [1, 4]: 11.88% and 22.83%
Total Cell Count [1, 4]: 187 and 168
Population Apoptotic (%) [1, 5]: 15.15% and 23.33%
Population Fragmented Nuclei (%) [1, 5]: 8.7% and 4.55%
Population Healthy Nuclei (%) [1, 5]: 70.81% and 81.82%
Population Hoechst High Intensity Objects (%) [1, 5]: 0%
Population Membrane Permeable-Phenotype (%) [1, 5]: 15.79% and 10%
Population Mitochondria Different-Phenotype (%) [1, 5]: 16.67% and 13.89%
Population Mitotic Cells (%) [1, 5]: 84.85% and 76.67%
Population Normal (%) [1, 5]: 100%
Population Pyknosed Nuclei (%) [1, 5]: 20.5% and 13.64%
Population Tubulin-Different-Phenotype (%) [1, 5]: 33.33% and 51.67%
Total Cell Count [1, 5]: 161 and 220
Population Fragmented Nuclei (%) [1, 6]: 11.26% and 5.29%
Population Healthy Nuclei (%) [1, 6]: 65.37% and 85.29%
Population Hoechst High Intensity Objects (%) [1, 6]: 0%
Population Membrane Permeable-Phenotype (%) [1, 6]: 1.99% and 6.21%
Population Mitochondria Different-Phenotype (%) [1, 6]: 3.31% and 4.83%
Population Mitotic Cells (%) [1, 6]: 98.15% and 87.5%
Population Normal (%) [1, 6]: 100%
Population Pyknosed Nuclei (%) [1, 6]: 23.38% and 9.41%
Population Tubulin-Different-Phenotype (%) [1, 6]: 12.58% and 11.72%
Total Cell Count [1, 6]: 231 and 170
Population Apoptotic (%) [1, 7]: 23.08% and 26.09%
Population Fragmented Nuclei (%) [1, 7]: 8.06% and 4.98%
Population Healthy Nuclei (%) [1, 7]: 77.96% and 84.62%
Population Hoechst High Intensity Objects (%) [1, 7]: 0%
Population Membrane Permeable-Phenotype (%) [1, 7]: 2.76% and 4.28%
Population Mitochondria Different-Phenotype (%) [1, 7]: 11.72% and 12.83%
Population Mitotic Cells (%) [1, 7]: 76.92% and 73.91%
Population Normal (%) [1, 7]: 100%
Population Pyknosed Nuclei (%) [1, 7]: 13.98% and 10.41%
Population Tubulin-Different-Phenotype (%) [1, 7]: 37.24% and 52.41%
Total Cell Count [1, 7]: 186 and 221
Population Apoptotic (%) [1, 8]: 11.76% and 6.67%
Population Fragmented Nuclei (%) [1, 8]: 8.43% and 2.79%
Population Healthy Nuclei (%) [1, 8]: 85.06% and 88.83%
Population Hoechst High Intensity Objects (%) [1, 8]: 0%
Population Membrane Permeable-Phenotype (%) [1, 8]: 1.35% and 4.4%
Population Mitochondria Different-Phenotype (%) [1, 8]: 11.26% and 5.66%
Population Mitotic Cells (%) [1, 8]: 88.24% and 93.33%
Population Normal (%) [1, 8]: 100%
Population Pyknosed Nuclei (%) [1, 8]: 6.51% and 8.38%
Total Cell Count [1, 8]: 261 and 179
Population Apoptotic (%) [1, 9]: 23.08% and 42.86%
Population Fragmented Nuclei (%) [1, 9]: 11.86% and 6.28%
Population Healthy Nuclei (%) [1, 9]: 81.44% and 90.58%
Population Hoechst High Intensity Objects (%) [1, 9]: 0%
Population Membrane Permeable-Phenotype (%) [1, 9]: 5.06% and 7.92%
Population Mitotic Cells (%) [1, 9]: 76.92% and 57.14%
Population Normal (%) [1, 9]: 100%
Population Pyknosed Nuclei (%) [1, 9]: 6.7% and 3.14%
Population Tubulin-Different-Phenotype (%) [1, 9]: 18.35% and 54.46%
Total Cell Count [1, 9]: 194 and 223
Population Apoptotic (%) [2, 4]: 9.22% and 10.1%
Population Fragmented Nuclei (%) [2, 4]: 2.26% and 3.88%
Population Hoechst High Intensity Objects (%) [2, 4]: 0.25% and 0%
Population Membrane Permeable-Phenotype (%) [2, 4]: 0.81% and 0%
Population Mitotic Cells (%) [2, 4]: 90.78% and 89.9%
Population Normal (%) [2, 4]: 99.75% and 100%
Population Pyknosed Nuclei (%) [2, 4]: 35.43% and 76.74%
Population Apoptotic (%) [2, 5]: 13.38% and 23.23%
Population Fragmented Nuclei (%) [2, 5]: 2.88% and 3.98%
Population Hoechst High Intensity Objects (%) [2, 5]: 0.64% and 0%
Population Membrane Permeable-Phenotype (%) [2, 5]: 0%
Population Mitotic Cells (%) [2, 5]: 86.62% and 76.77%
Population Normal (%) [2, 5]: 99.36% and 100%
Population Pyknosed Nuclei (%) [2, 5]: 45.51% and 88.07%
Population Tubulin-Different-Phenotype (%) [2, 5]: 20.5% and 42.86%
Total Cell Count [2, 5]: 314 and 176
Population Apoptotic (%) [2, 6]: 7.44% and 13.04%
Population Fragmented Nuclei (%) [2, 6]: 1.55% and 3.01%
Population Healthy Nuclei (%) [2, 6]: 79.72% and 45.11%
Population Hoechst High Intensity Objects (%) [2, 6]: 0.15% and 0%
Population Membrane Permeable-Phenotype (%) [2, 6]: 0.78% and 0%
Population Mitochondria Different-Phenotype (%) [2, 6]: 15.34% and 13.33%
Population Mitotic Cells (%) [2, 6]: 92.56% and 86.96%
Population Normal (%) [2, 6]: 99.85% and 100%
Population Pyknosed Nuclei (%) [2, 6]: 18.73% and 51.88%
Population Tubulin-Different-Phenotype (%) [2, 6]: 9.13% and 10%
Population Apoptotic (%) [2, 7]: 21.74% and 18.6%
Population Fragmented Nuclei (%) [2, 7]: 2.16% and 2.65%
Population Healthy Nuclei (%) [2, 7]: 75.72% and 29.1%
Population Hoechst High Intensity Objects (%) [2, 7]: 0%
Population Membrane Permeable-Phenotype (%) [2, 7]: 2.22% and 7.27%
Population Mitochondria Different-Phenotype (%) [2, 7]: 39.37% and 32.73%
Population Mitotic Cells (%) [2, 7]: 78.26% and 81.4%
Population Normal (%) [2, 7]: 100%
Population Tubulin-Different-Phenotype (%) [2, 7]: 28.89% and 25.45%
Total Cell Count [2, 7]: 416 and 189
Population Fragmented Nuclei (%) [2, 8]: 3.92% and 2.35%
Population Healthy Nuclei (%) [2, 8]: 88.02% and 64.71%
Population Hoechst High Intensity Objects (%) [2, 8]: 0% and 0.58%
Population Membrane Permeable-Phenotype (%) [2, 8]: 3.68% and 0.91%
Population Mitochondria Different-Phenotype (%) [2, 8]: 13.1% and 22.73%
Population Mitotic Cells (%) [2, 8]: 93.46% and 80.36%
Population Normal (%) [2, 8]: 100% and 99.42%
Population Apoptotic (%) [2, 9]: 10.91% and 21.43%
Population Fragmented Nuclei (%) [2, 9]: 4.49% and 5.56%
Population Healthy Nuclei (%) [2, 9]: 86.38% and 55.56%
Population Hoechst High Intensity Objects (%) [2, 9]: 0% and 2.7%
Population Membrane Permeable-Phenotype (%) [2, 9]: 2.12% and 5%
Population Mitochondria Different-Phenotype (%) [2, 9]: 57.5% and 60%
Population Mitotic Cells (%) [2, 9]: 89.09% and 78.57%
Population Normal (%) [2, 9]: 100% and 97.3%
Population Apoptotic (%) [3, 4]: 34.88% and 46.15%
Population Fragmented Nuclei (%) [3, 4]: 1.68% and 0.68%
Population Healthy Nuclei (%) [3, 4]: 88.01% and 90.48%
Population Hoechst High Intensity Objects (%) [3, 4]: 0%
Population Membrane Permeable-Phenotype (%) [3, 4]: 1.36% and 3.01%
Population Mitochondria Different-Phenotype (%) [3, 4]: 0% and 4.51%
Population Mitotic Cells (%) [3, 4]: 65.12% and 53.85%
Population Normal (%) [3, 4]: 100%
Population Pyknosed Nuclei (%) [3, 4]: 10.31% and 8.84%
Population Tubulin-Different-Phenotype (%) [3, 4]: 0.82% and 0.75%
Total Cell Count [3, 4]: 417 and 147
Population Apoptotic (%) [3, 5]: 30.95% and 40%
Population Fragmented Nuclei (%) [3, 5]: 0.88% and 3.14%
Population Healthy Nuclei (%) [3, 5]: 86.76% and 84.28%
Population Hoechst High Intensity Objects (%) [3, 5]: 0%
Population Membrane Permeable-Phenotype (%) [3, 5]: 6.44% and 8.21%
Population Mitotic Cells (%) [3, 5]: 69.05% and 60%
Population Normal (%) [3, 5]: 100%
Population Pyknosed Nuclei (%) [3, 5]: 12.35% and 12.58%
Population Tubulin-Different-Phenotype (%) [3, 5]: 6.78% and 4.48%
Total Cell Count [3, 5]: 340 and 159
Population Apoptotic (%) [3, 6]: 48.89% and 42.86%
Population Fragmented Nuclei (%) [3, 6]: 2.09% and 2.01%
Population Healthy Nuclei (%) [3, 6]: 90.09% and 83.92%
Population Hoechst High Intensity Objects (%) [3, 6]: 0%
Population Membrane Permeable-Phenotype (%) [3, 6]: 0.58% and 1.2%
Population Mitochondria Different-Phenotype (%) [3, 6]: 0.19% and 6.59%
Population Mitotic Cells (%) [3, 6]: 51.11% and 57.14%
Population Normal (%) [3, 6]: 100%
Population Pyknosed Nuclei (%) [3, 6]: 7.83% and 14.07%
Population Tubulin-Different-Phenotype (%) [3, 6]: 0.58% and 0.6%
Total Cell Count [3, 6]: 575 and 199
Population Apoptotic (%) [3, 7]: 29.41% and 43.75%
Population Fragmented Nuclei (%) [3, 7]: 2.37% and 4.04%
Population Healthy Nuclei (%) [3, 7]: 89.57% and 87.88%
Population Hoechst High Intensity Objects (%) [3, 7]: 0%
Population Membrane Permeable-Phenotype (%) [3, 7]: 1.59% and 2.3%
Population Mitotic Cells (%) [3, 7]: 70.59% and 56.25%
Population Normal (%) [3, 7]: 100%
Population Pyknosed Nuclei (%) [3, 7]: 8.06% and 8.08%
Population Tubulin-Different-Phenotype (%) [3, 7]: 2.12% and 1.15%
Total Cell Count [3, 7]: 422 and 198
Population Apoptotic (%) [3, 8]: 45% and 54.29%
Population Fragmented Nuclei (%) [3, 8]: 3.04% and 1.19%
Population Healthy Nuclei (%) [3, 8]: 87.45% and 88.36%
Population Hoechst High Intensity Objects (%) [3, 8]: 0%
Population Membrane Permeable-Phenotype (%) [3, 8]: 1.2% and 1.35%
Population Mitochondria Different-Phenotype (%) [3, 8]: 0.11% and 4.39%
Population Mitotic Cells (%) [3, 8]: 55% and 45.71%
Population Normal (%) [3, 8]: 100%
Population Pyknosed Nuclei (%) [3, 8]: 9.51% and 10.45%
Population Tubulin-Different-Phenotype (%) [3, 8]: 1.41% and 0.68%
Population Apoptotic (%) [3, 9]: 55.56% and 56%
Population Fragmented Nuclei (%) [3, 9]: 1.27% and 3.63%
Population Healthy Nuclei (%) [3, 9]: 89.84% and 88.12%
Population Hoechst High Intensity Objects (%) [3, 9]: 0%
Population Membrane Permeable-Phenotype (%) [3, 9]: 0.94% and 1.87%
Population Mitochondria Different-Phenotype (%) [3, 9]: 0.78% and 7.87%
Population Mitotic Cells (%) [3, 9]: 44.44% and 44%
Population Normal (%) [3, 9]: 100%
Population Pyknosed Nuclei (%) [3, 9]: 8.89% and 8.25%
Population Tubulin-Different-Phenotype (%) [3, 9]: 1.88% and 1.5%
Total Cell Count [3, 9]: 709 and 303

Reference: ChEMBL document CHEMBL5724801, “EUbOPEN Chemogenomics Library - Multiplex” (2024)
